Measurements taken from ChEMBL document CHEMBL4028863, “Exploring Heme and Hemoglobin Binding Regions of Plasmodium Heme Detoxification Protein for New Antimalarial Discovery” (J Med Chem, 2017).
Calls of active or inactive are those of the source. The rule behind the calls is not given here.

What was measured:
Plasmodium falciparum [1] = assay: Antiparasitic activity against late ring stage Plasmodium falciparum 3D7 infected in RBC at 50 to 100 uM after 60 hrs by ethidium bromide staining based flow cytometric analysis; type: functional
In short: (§1)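 P. falciparum 3D7 cultures synchronized with 5% sorbitol; assay set at late ring stage, 2% hematocrit, 1% parasitemia. Compounds added at 50 and 100 μM (screen) or 5−100 μM (dose series). Parasitemia read by flow cytometry after 60 h (methods: 48 h into next cycle): ethidium bromide 10 μg/mL, 20 min, 37 °C; FL2-positive fraction of 100000 cells, uninfected RBCs as control. Triplicates.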

Plasmodium falciparum [2] = assay: Growth inhibition of late ring stage Plasmodium falciparum 3D7 infected in RBC after 60 hrs by e thidium bromidestaining based flow cytometric analysis; type: functional; in short: as §1
[3] = Stability of the compound under freezing condition; type: physicochemical
[4] = Inhibition of wild type Plasmodium falciparum HDP binding to hemoglobin at 0.5 to 100 uM preincubated for 30 min followed by HDP addition measured after 1 hr by ELISA
In short: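 ELISA competition: 400 ng hemoglobin preincubated with varying peptide concentrations for 30 min at 37 °C, then added to wells coated overnight at 4 °C with 200 ng recombinant PfHDP and blocked with 3% BSA. Detection with anti-Hb (1:500), then HRP anti-rabbit (1:5000) for 1 h, OPD substrate, absorbance 490 nm. Control peptide included.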

Plasmodium falciparum [5] = assay: Antiplasmodial activity against late trophozoite stage of Plasmodium falciparum 3D7 infected in RBC assessed as gross deformaties in food vacuole at 50 to 100 uM after 12 hrs by giemsa staining based microscopic analysis; type: functional
In short: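 Sorbitol-synchronized 3D7 late-ring cultures at 2% hematocrit and 1% parasitemia were given peptide at 50−100 μM. After 12 h, at the late trophozoite stage, Giemsa-stained smears were examined by microscopy for food vacuole morphology.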

Heme [6] = assay: Binding affinity to heme (unknown origin) assessed as reduction in heme to hemozoin conversion by Plasmodium falciparum HDP at 100 uM relative to control; design: scale not given: the % may be the effect or the level left
In short: (§2)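 Heme-to-hemozoin conversion: heme (10 mM DMSO stock) at 300 μM with 0.5 μM recombinant PfHDP in 500 mM sodium acetate pH 5.2, 4 h at 37 °C. Stopped with SDS. Pellet washed in 2.5% SDS and in 50 mM bicarbonate pH 9.1 to strip free heme. Hemozoin dissolved in 0.1N NaOH/2.5% SDS, read at 405 nm. Triplicates.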

Heme [7] = assay: Binding affinity to heme (unknown origin) assessed as reduction in heme to hemozoin conversion by Plasmodium falciparum HDP; in short: as §2
Heme [8] = assay: Binding affinity to heme (unknown origin) at 20 uM by SORET assay
In short: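 Soret titration: 20 μM peptide in 100 mM sodium acetate pH 5.2; heme added in 3 μM increments. Spectrum recorded after each addition; change in absorbance at 400 nm plotted against heme concentration. Alanine-substituted peptide served as control.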

[9] = target: T1, Heme ligase (Plasmodium falciparum (isolate 3D7)) (UniProt Q8IL04); conditions: Plasmodium falciparum 3D7; 50 uM
T1 sequence (whole entry): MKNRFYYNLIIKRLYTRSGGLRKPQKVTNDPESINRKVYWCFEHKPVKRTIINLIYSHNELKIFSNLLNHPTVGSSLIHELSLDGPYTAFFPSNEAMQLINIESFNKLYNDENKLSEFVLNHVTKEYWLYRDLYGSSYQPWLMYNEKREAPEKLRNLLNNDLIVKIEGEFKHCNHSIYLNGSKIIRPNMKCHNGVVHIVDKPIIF

Heme ligase = target: T2, Heme ligase (Plasmodium falciparum (isolate 3D7), UniProt Q8IL04); assay: Binding affinity to Plasmodium falciparum 3D7 HDP assessed as equilibrium dissociation constant by SPR assay
T2 sequence (Q8IL04 whole entry): T1 sequence (whole entry)
In short: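 Recombinant Pf HDP immobilised (>9500 RU) on a CM5 chip from 10 mM sodium acetate pH 4.0, then ethanolamine-blocked. Ligand was diluted from a 10 mM DMSO stock to 200 μM (2% DMSO), and a concentration series was made in PBS pH 7.4 running buffer with 2% DMSO and 0.05% P20. Eight-point DMSO solvent correction, glycine pH 2.5 regeneration, 25 °C, kinetic fit.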

[10] = target: T1, Heme ligase (Plasmodium falciparum (isolate 3D7))

Compound	Stability [3]	Activity (Plasmodium falciparum [1])	growth inhibition (GI) (Plasmodium falciparum [2])	other results
H-LRNLLNNDLIVKIEGEFKH-OH				inhibition [4]: Active; Activity (Plasmodium falciparum [5]): Active
NS(=O)(=O)c1cccc(-c2ccc(C3Nc4ccccc4-c4nc5ccccc5n43)o2)c1 (centres undefined)		Active		
C(=C1/c2ccccc2-c2c1ccc1ccccc21)/c1cc2c3c(cccc3c1)-c1ccccc1-2		Active		
COc1ccc(Oc2ccc(C(F)(F)F)cc2NS(=O)(=O)c2cccc3nonc23)cc1		Active		
H-GEFKHCNHSIYLNG-OH				Activity (Heme [6]): > 75%; Activity (Heme [7]): Dose-dependent effect; Activity (Heme [8]): Active
O=C(CCn1c(=O)oc2ccccc21)Nc1cc(C(F)(F)F)cc(C(F)(F)F)c1		Active		
N#Cc1cc(Cc2ccc3c(ccc4ccccc43)c2C#N)cc2c1ccc1ccccc12		Active		
H-LHRKNFLELGNENIDKL-OH				inhibition [4]: inactive
Cc1cc(=O)oc2cc(NS(=O)(=O)c3cccc4nonc34)ccc12		Active		
FC(F)(F)c1cccc(N2CCN(C3=Cc4ccccc4CC3)CC2)c1	Stable	Active	Dose-dependent effect	inhibition [9]: 31%; Kd (Heme ligase): 2.96 µM; Ka [10]: 3.37 ×10⁵ /M; IC50 (Plasmodium falciparum [2]; 3D7, 60 h): 59.6 µM
H-MKCHNGVVHIVD-OH				Activity (Heme [6]): > 75%; Activity (Heme [7]): Dose-dependent effect; Activity (Heme [8]): Active
O=c1oc2ccccc2c2c1C(c1cccc([N+](=O)[O-])c1)c1c(c3ccccc3oc1=O)O2		Active		
H-GEFKAAAASIYLNG-OH				Activity (Heme [8]): Active

The next lines start with results.

Stability [3]	Compound	Activity (Plasmodium falciparum [1])	growth inhibition (GI) (Plasmodium falciparum [2])	other results
Unstable	Cc1ccc(-n2nnnc2SCc2nc(-c3cccc([N+](=O)[O-])c3)no2)c(C)c1	Active	Dose-dependent effect	
Unstable	O=C(NNC(=O)C1c2ccccc2Oc2ccccc21)c1cccc(C(F)(F)F)c1	Active	Dose-dependent effect	
Unstable	O=[N+]([O-])c1ccc(N/N=C2/C(=C/c3cccc4ccccc34)CCc3ccccc32)c([N+](=O)[O-])c1	Active	Dose-dependent effect	
Unstable	Cc1ccc(Oc2ncccc2NC(=O)c2ccc3c(c2)OCCCO3)c2c1CCC2	Active	Dose-dependent effect	
Unstable	O=C(c1cccs1)c1nn(-c2ccccc2)c2nc(=O)cc(-c3ccccc3)n12	Active	Dose-dependent effect	
